Data from ChEMBL document CHEMBL2203168, “Amine linked flavonoid dimers as modulators for P-glycoprotein-based multidrug resistance: structure-activity relationship and mechanism of modulation” (J Med Chem, 2012).

How the values were obtained:
Homo sapiens [1] = species: Homo sapiens; assay: Inhibition of P-gp-mediated paclitaxel resistance in human LCC6MDR cells assessed as fold decrease in paclitaxel IC50 for cytotoxic activity at 1 uM after 5 days by MTS assay relative to parental cells; type: cell-based
MDR = assay: Cytotoxicity against human MDA435/LCC6MDR cells expressing MDR after 72 hrs; type: functional, cell-based
Summary of the method: (§1)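 Cells seeded at 1 × 10⁴ per well in supplemented DMEM and given graded doses of dimer for 72 h at 37 °C, 5% CO₂. Survival measured and IC50 derived. N = 1–3 independent experiments, mean ± SEM.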

L929 = assay: Cytotoxicity against mouse L929 cells after 72 hrs; type: cell-based; details: L929, 72 h; summary of the method: as §1
Homo sapiens [2] = species: Homo sapiens; assay: Inhibition of P-gp-mediated paclitaxel resistance in human LCC6MDR cells assessed as fold decrease in paclitaxel IC50 for cytotoxic activity at 0.5 uM after 5 days by MTS assay relative to parental cells; type: cell-based
[3] = Cytotoxicity against human LCC-6 cells after 72 hrs; type: functional, cell-based; details: LCC-6, 72 h; summary of the method: as §1
[4] = Reversal of P-gp-mediated paclitaxel-resistance in human LCC6MDR cells after 5 days by MTS assay; type: cell-based; details: 120 h
[5] = Therapeutic index, ratio of IC50 for L929 cells to EC50 for reversing paclitaxel resistance in human MDA435/LCC6MDR cells; type: cell-based; details: L929 cells (IC50) and MDA435/LCC6MDR cells (EC50)

SMILES	Ratio (Homo sapiens [1])	IC50 (MDR)	IC50 (L929)	Ratio (Homo sapiens [2])	IC50 [3]	EC50 [4]	selectivity ratio [5]
Cc1ccc2oc(-c3ccc(OCCOCCN(CCOCCOc4ccc(-c5cc(=O)c6cc(C)ccc6o5)cc4)C(=O)OC(C)(C)C)cc3)cc(=O)c2c1	139	> 100 µM	> 100 µM	9.6	> 100 µM	–	–
O=c1cc(-c2ccc(OCCOCCOCCOCCOc3ccc(-c4cc(=O)c5ccccc5o4)cc3)cc2)oc2ccccc12	17.2	–	–	6.2	–	–	–
CC(C)(C)OC(=O)N(CCOCCOc1ccc(-c2oc3ccccc3c(=O)c2OCc2ccccc2)cc1)CCOCCOc1ccc(-c2oc3ccccc3c(=O)c2OCc2ccccc2)cc1	1.2	> 100 µM	–	1.1	> 100 µM	–	–
O=C(c1ccccc1)N(CCOCCOc1ccc(-c2cc(=O)c3ccccc3o2)cc1)CCOCCOc1ccc(-c2cc(=O)c3ccccc3o2)cc1	42.5	> 100 µM	95 µM	7.5	> 100 µM	–	–
COc1cc(-c2cc(=O)c3ccccc3o2)ccc1OCCOCCNCCOCCOc1ccc(-c2cc(=O)c3ccccc3o2)cc1OC	1.1	23.8 µM	–	0.8	12.8 µM	–	–
O=c1cc(-c2ccc(OCCOCCN(CCOCCOc3ccc(-c4cc(=O)c5ccccc5o4)cc3)Cc3cccc(F)c3)cc2)oc2ccccc12	118	> 100 µM	> 87 µM	36.5	> 100 µM	0.258 µM	> 337
O=c1cc(-c2ccc(OCCOCCN(CCOCCOc3ccc(-c4cc(=O)c5ccccc5o4)cc3)Cc3ccc(C(F)(F)F)cc3)cc2)oc2ccccc12	90.1	> 100 µM	32.7 µM	37.3	> 100 µM	0.15 µM	218
CC(=O)O[C@H]1C(=O)[C@@]2(C)[C@H]([C@H](OC(=O)c3ccccc3)[C@]3(O)C[C@H](OC(=O)[C@H](O)[C@@H](NC(=O)c4ccccc4)c4ccccc4)C(C)=C1C3(C)C)[C@]1(OC(C)=O)CO[C@@H]1C[C@@H]2O	1	–	–	–	–	–	–
O=c1cc(-c2ccc(OCCOCCNCCOCCOc3ccc(-c4cc(=O)c5cc(F)ccc5o4)cc3)cc2)oc2ccc(F)cc12	109	3.3 µM	5.7 µM	72.9	5.3 µM	–	–
O=c1c(OCc2ccccc2)c(-c2ccc(OCCOCCNCCOCCOc3ccc(-c4oc5ccccc5c(=O)c4OCc4ccccc4)cc3)cc2)oc2ccccc12	128	4.4 µM	4.2 µM	54.7	4.3 µM	–	–
O=c1cc(-c2ccc(OCCOCCN(CCOCCOc3ccc(-c4cc(=O)c5ccccc5o4)cc3)Cc3ccc(F)c(F)c3)cc2)oc2ccccc12	109	33.6 µM	42.2 µM	49.3	32.5 µM	–	–
O=c1cc(-c2ccc(OCCOCCN(CCCc3ccccc3)CCOCCOc3ccc(-c4cc(=O)c5ccccc5o4)cc3)cc2)oc2ccccc12	56.7	> 100 µM	9.5 µM	12.5	> 100 µM	0.25 µM	38
O=c1cc(-c2ccc(OCCOCCN(CCOCCOc3ccc(-c4cc(=O)c5ccccc5o4)cc3)Cc3ccccc3F)cc2)oc2ccccc12	102	> 100 µM	> 100 µM	43.7	> 100 µM	0.179 µM	> 559
O=c1cc(-c2ccc(OCCOCCN(CCOCCOc3ccc(-c4cc(=O)c5ccccc5o4)cc3)Cc3ccc(F)cc3)cc2)oc2ccccc12	109	> 83 µM	19.7 µM	31.2	> 100 µM	0.255 µM	77.3
C[C@H](N)C(=O)N(CCOCCOc1ccc(-c2cc(=O)c3ccccc3o2)cc1)CCOCCOc1ccc(-c2cc(=O)c3ccccc3o2)cc1	0.9	4.6 µM	–	1	4.4 µM	–	–
Cc1ccc2oc(-c3ccc(OCCOCCNCCOCCOc4ccc(-c5cc(=O)c6cc(C)ccc6o5)cc4)cc3)cc(=O)c2c1	139	7 µM	6 µM	13.9	7.5 µM	–	–
CN(C)c1cccc2c(S(=O)(=O)N(CCOCCOc3ccc(-c4cc(=O)c5ccccc5o4)cc3)CCOCCOc3ccc(-c4cc(=O)c5ccccc5o4)cc3)cccc12	1.3	> 100 µM	–	1.4	> 100 µM	–	–
CC(C)(C)OC(=O)N(CCOCCOc1ccc(-c2cc(=O)c3cc(F)ccc3o2)cc1)CCOCCOc1ccc(-c2cc(=O)c3cc(F)ccc3o2)cc1	31.9	> 100 µM	> 100 µM	11.3	> 100 µM	–	–
